Data taken from ChEMBL document CHEMBL1240531, “Effects of conformational restriction of 2-amino-3-benzoylthiophenes on A(1) adenosine receptor modulation” (J Med Chem, 2010).

Legend:
[1] = biological target: T1, Adenosine receptor A1 (Homo sapiens) (UniProt P30542); test: Allosteric enhancement of human adenosine A1 receptor expressed in CHO FlpIn cells assessed as potentiation of N(6)-(R-phenylisopropyl)adenosine-induced ERK1/2 phosphorylation at 10 uM relative to N(6)-(R-phenylisopropyl)adenosine; assay type: cell-based
T1 sequence (whole entry): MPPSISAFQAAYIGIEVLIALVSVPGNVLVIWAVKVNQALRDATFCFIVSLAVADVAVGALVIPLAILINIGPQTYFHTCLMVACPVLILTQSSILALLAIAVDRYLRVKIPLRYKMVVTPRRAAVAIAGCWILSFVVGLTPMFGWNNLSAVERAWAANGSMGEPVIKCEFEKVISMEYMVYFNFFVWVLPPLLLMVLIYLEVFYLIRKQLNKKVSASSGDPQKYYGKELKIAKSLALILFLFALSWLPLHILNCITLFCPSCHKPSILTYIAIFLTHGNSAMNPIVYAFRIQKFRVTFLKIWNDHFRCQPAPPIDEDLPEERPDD

[2] = biological target: T1, Adenosine receptor A1 (Homo sapiens); test: Allosteric enhancement of human adenosine A1 receptor expressed in CHO FlpIn cells assessed as potentiation of N(6)-(R-phenylisopropyl)adenosine-induced ERK1/2 phosphorylation at 3 uM relative to N(6)-(R-phenylisopropyl)adenosine; assay type: cell-based
[3] = biological target: T1, Adenosine receptor A1 (Homo sapiens); test: Allosteric enhancement of human adenosine A1 receptor expressed in CHO FlpIn cells assessed as increase of ERK1/2 phosphorylation at 3 to 10 uM relative to N(6)-(R-phenylisopropyl)adenosine; assay type: cell-based
[4] = biological target: T2, Adenosine receptor A1 (Homo sapiens, UniProt P30542); test: Antagonist activity at human adenosine A1 receptor expressed in CHO FlpIn cells assessed as inhibition of N(6)-(R-phenylisopropyl)adenosine-induced ERK1/2 phosphorylation; assay type: functional, cell-based; settings: read-out: pA2 (converted)
T2 sequence (P30542 whole entry): T1 sequence (whole entry)
Method in brief: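 Human A1AR FlpIn-CHO cells were pretreated with 1 U/mL adenosine deaminase for 30 min, then with test ligand over a concentration range for 30 min at 37 °C. R-PIA was then added for 5 min stimulation. Lysates were assayed for phospho-ERK1/2 by AlphaScreen SureFire. Response was expressed as percent of the 6 min 3% FBS response. Three experiments in triplicate, mean ± SEM. Curves were fitted globally to a competitive or allosteric model.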

[5] = biological target: T3, Adenosine receptor A1 (Rattus norvegicus) (UniProt P25099); test: Allosteric enhancement of human adenosine A1 receptor in rat brain membranes assessed as increase of [3H]N6-cyclohexyladenosine binding at 100 uM relative to control; assay type: cell membranes
T3 sequence (whole entry): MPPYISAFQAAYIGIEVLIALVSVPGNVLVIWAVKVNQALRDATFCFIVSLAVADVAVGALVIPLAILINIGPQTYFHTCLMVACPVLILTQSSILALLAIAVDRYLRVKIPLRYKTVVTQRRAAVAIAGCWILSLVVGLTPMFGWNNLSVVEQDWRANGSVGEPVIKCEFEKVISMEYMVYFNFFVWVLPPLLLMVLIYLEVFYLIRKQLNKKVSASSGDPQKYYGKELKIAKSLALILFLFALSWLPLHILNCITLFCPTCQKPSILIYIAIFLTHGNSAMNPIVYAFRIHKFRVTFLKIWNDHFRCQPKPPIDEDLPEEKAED

Compound	Activity [1]	Activity [2]	Activity [3]	Kb [4]	Activity [5]
Nc1sc2c(c1C(=O)c1ccccc1)-c1ccccc1C2	9%	23%	5%		
Nc1sc(-c2ccc(C(=O)O)cc2)cc1C(=O)c1ccccc1	27%	51%	5%		
Nc1sc(-c2ccncc2)cc1C(=O)c1ccccc1	17%	23%	5%		
Nc1sc(-c2ccccc2)cc1C(=O)c1ccccc1	1%	12%	5%	209 nM	
Nc1sc(-c2cncnc2)cc1C(=O)c1ccccc1	2%	18%	5%		
Nc1sc(-c2cncnc2)c2c1C(=O)c1ccccc1-2	7%	19%	5%	646 nM	
Nc1sccc1C(=O)c1ccc(Cl)cc1	40%	50%	5%		
Nc1sc2c(c1C(=O)c1ccc(Cl)cc1)-c1cccc(C(F)(F)F)c1C2	73%	65%	5%		
Nc1sc(-c2ccc(C(=O)O)cc2)cc1C(=O)c1ccc(Cl)cc1	29%	27%	5%		
Nc1scc2c1C(=O)c1ccc(Cl)cc1-2	29%	56%	20%		
Nc1sc(-c2ccncc2)c2c1C(=O)c1ccccc1-2	17%	28%	5%		
Nc1sc(-c2ccc(C(=O)O)cc2)c2c1C(=O)c1ccccc1-2	7%	19%	5%		
Nc1sccc1C(=O)c1ccccc1	30%	48%	5%		59%
CN(C)c1ccc(-c2sc(N)c3c2-c2ccccc2C3=O)cc1	32%	48%	5%		
Nc1cccc2c1C(=O)c1ccccc1-2					122%
Nc1sc2c(c1C(=O)c1ccc(Cl)cc1)-c1ccccc1C2	84%	81%	20%		

Compound	Activity [1]	Activity [2]	Activity [3]	Kb [4]	Activity [5]
Nc1scc2c1C(=O)c1ccccc1-2	27%	45%	5%		
Nc1ccccc1C(=O)c1ccccc1					34%
Nc1sc2c(c1C(=O)c1ccc(Cl)cc1)-c1cc(C(F)(F)F)ccc1C2	73%	62%	5%		
Nc1sc(-c2ccncc2)cc1C(=O)c1ccc(Cl)cc1	17%	44%	5%		
COc1ccc(-c2cc(C(=O)c3ccc(Cl)cc3)c(N)s2)cc1	29%	51%	5%		
COc1ccc(-c2sc(N)c3c2-c2ccccc2C3=O)cc1	18%	37%	5%		
Nc1scc2c1C(=O)c1c(Cl)cccc1-2	38%	45%	5%		
Nc1sc(-c2ccccc2)cc1C(=O)c1ccc(Cl)cc1	16%	46%	5%		
Nc1sc2c(c1C(=O)c1ccccc1)-c1cc(C(F)(F)F)ccc1C2	38%	52%	5%		
Nc1sc(-c2ccccc2)c2c1C(=O)c1ccccc1-2	3%	19%	5%		
COc1ccc(-c2cc(C(=O)c3ccccc3)c(N)s2)cc1	14%	31%	5%		
Nc1sc(-c2cncnc2)cc1C(=O)c1ccc(Cl)cc1	4%	7%	5%	145 nM	
CN(C)c1ccc(-c2cc(C(=O)c3ccccc3)c(N)s2)cc1	29%	50%	5%		
CN(C)c1ccc(-c2cc(C(=O)c3ccc(Cl)cc3)c(N)s2)cc1	41%	56%	5%		
Nc1sc2c(c1C(=O)c1ccccc1)-c1cccc(C(F)(F)F)c1C2	49%	56%	5%		
